Published values collected from several papers.
Compare with care: the assays were run in different laboratories.
PTGS2: Prostaglandin G/H synthase 2 (PTGS2, Homo sapiens, UniProt P35354)
NPY2R: Neuropeptide Y receptor type 2 (NPY2R, Homo sapiens, UniProt P49146)
SIGMAR1: Sigma non-opioid intracellular receptor 1 (SIGMAR1, Cavia porcellus, UniProt Q60492)
Rock2: Rho-associated protein kinase 2 (Rock2, Rattus norvegicus, UniProt Q62868)

COc1cc(-c2cc(=O)c3c(O)cc(O)cc3o2)ccc1O
inhibition (PTGS2; enzyme activity, inhibitor; 0.49 µg/mL): 0%

O=C1N=C(N2CCCCN2)S/C1=C\c1ccc(F)cc1O
inhibition (NPY2R; ligand displacement, radioligand; 10 µM): < 10%

O=C(c1ccc(Cl)cc1)N(Cc1ccccc1)C1CCCCC1
inhibition (Alpha-2B adrenergic receptor (ADRA2B, Homo sapiens, UniProt P18089); cell-free assay; 10 µM): 7.2%

COC(=O)c1ccc(O)cc1
inhibition (PTGS2; enzyme activity, inhibitor; 15.63 µg/mL): 53.2%

CC(CN(C)C)C(Oc1cccc2ccccc12)c1cccs1 (centres unmarked)
inhibition (Sigma intracellular receptor 2 (TMEM97, Homo sapiens, UniProt Q5BJF2); ligand displacement, radioligand; 10 µM): -4.5%

COc1ccc(-c2cc(=O)c3c(O)cc(O[C@@H]4O[C@H](CO)[C@@H](O)[C@H](O)[C@H]4O)cc3o2)cc1O
inhibition (PTGS2; enzyme activity, inhibitor; 0.24 µg/mL): 39.7%

CNC(=O)[C@@]12C[C@@H]1[C@@H](n1cnc3c(NC)nc(C#Cc4ccc(Cl)s4)nc31)[C@H](O)[C@@H]2O
inhibition (SIGMAR1; ligand displacement, radioligand; 10 µM): 60 to 70%

O=C(c1ccc(F)cc1)N(Cc1ccccc1)C1CCCCC1
inhibition (NPY2R; cell-free assay; 10 µM): -14%

CNC(=O)c1cc(Oc2ccc(NC(=O)Nc3ccc(Cl)c(C(F)(F)F)c3)cc2)ccn1
inhibition (Rock2; enzyme activity, inhibitor; 0.3 µM): 17%

COc1cc([C@H]2OC[C@H]3[C@@H]2CO[C@@H]3c2cc(OC)c(O)c(OC)c2)cc(OC)c1O
inhibition (PTGS2; enzyme activity, inhibitor; 0.98 µg/mL): 49.3%

CCN1CCN(Cc2ccc(NC(=O)c3ccc(C)c(Oc4ccnc5[nH]ccc45)c3)cc2C(F)(F)F)CC1
inhibition (Inositol-tetrakisphosphate 1-kinase (Homo sapiens, UniProt Q13572); target engagement in cells, inhibitor, chemoproteomics; Huh-7; 10 µM): -35.5%

O=C(Nc1ccc(S(=O)(=O)N2CCC(Cl)CC2)cc1)c1ccc([N+](=O)[O-])o1
inhibition (NPY2R; ligand displacement, radioligand; 10 µM): 4%

Nc1ncnc2c1ncn2[C@@H]1O[C@H](CSCCNC(=O)NCc2ccccc2)[C@@H](O)[C@H]1O
inhibition (Protein arginine N-methyltransferase 7 (PRMT7, Homo sapiens, UniProt Q9NVM4); enzyme activity, inhibitor, radiometric; 10 µM): > 75%

CN(C)C1CCN(CC#Cc2nn(C3CCCC3)c3nc(NCc4ccccc4)ncc23)C1 (centres unmarked)
inhibition (Ribosomal protein S6 kinase beta-1 (RPS6KB1, Homo sapiens, UniProt P23443); enzyme activity, inhibitor, FRET; 1 µM): 4%

Cc1ccc(Nc2nccc(N(C)c3ccc4c(C)n(C)nc4c3)n2)cc1S(N)(=O)=O
inhibition (Rock2; enzyme activity, inhibitor; 10 µM): 29%

C=C[C@@]1(C)C=C2CC[C@@H]3[C@](C)(CCC[C@@]3(C)C(=O)O)[C@H]2CC1
inhibition (PTGS2; enzyme activity, inhibitor; 0.98 µg/mL): 15.2%

COc1ccc(CCC(C)N2CCc3cc(OC)c(OC)cc3C2)cc1 (centres unmarked)
inhibition (SIGMAR1; ligand displacement, radioligand; 0.1 µM): 11%
